Assay results taken from ChEMBL document CHEMBL3244034, “Semisynthetic cephalosporins. Synthesis and structure-activity relationships of 7-(1-pyrryl)- and 7-(1-indolyl)acetamidocephalosporin derivatives” (1978).
In brackets after ≈: the same amount, converted by molar mass. Activity calls are given as the source filed them. The rule behind the calls is not given here.

What was measured:
[1] = system: Haemophilus influenzae; assay: Antibacterial activity against Haemophilus influenzae after 17 hrs by serial two fold dilution method; type: functional, organism-based
[2] = system: Staphylococcus aureus; assay: Antibacterial activity against benzylpenicillin-resistant Staphylococcus aureus infected in sc dosed CD1 mouse assessed as host survival administered 1 and 4 hrs after infection measured on day 4; type: functional
Method in brief: (§1)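 Male albino CD-1 mice, 20 (± 1) g, infected intraperitoneally with a bacterial suspension giving uniformly lethal infection. Groups of ten mice were treated subcutaneously with antibiotic at 1 and 4 h post-infection. Survival over 4 days was recorded.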

[3] = system: Escherichia coli; assay: Antibacterial activity against Escherichia coli after 17 hrs by serial two fold dilution method; type: functional
Method in brief: (§2)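 Agar dilution MIC: compound serially diluted twofold in Mueller-Hinton agar. Plate surfaces were inoculated with a suitably diluted 18-24-h broth culture and incubated 17 h at 37 °C. MIC was read as the lowest concentration giving complete or virtually complete inhibition of visible growth.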

[4] = system: Staphylococcus aureus; assay: Antibacterial activity against benzylpenicillin-resistant Staphylococcus aureus after 17 hrs by serial two fold dilution method; type: functional
Method in brief: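 Agar dilution MIC. Compound was serially diluted twofold in Mueller-Hinton agar. The surface was inoculated with a diluted 18-24-h broth culture […]. Plates were incubated 17 h at 37 °C. MIC was taken as the lowest concentration giving complete or virtually complete inhibition of visible growth.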

[5] = system: Staphylococcus epidermidis; assay: Antibacterial activity against Staphylococcus epidermidis after 17 hrs by serial two fold dilution method; type: functional; method in brief: as §2
[6] = system: Salmonella; assay: Antibacterial activity against Salmonella schottmuelleri after 17 hrs by serial two fold dilution method; type: functional; method in brief: as §2
[7] = system: Staphylococcus aureus; assay: Antibacterial activity against Staphylococcus aureus after 17 hrs by serial two fold dilution method; type: functional; method in brief: as §2
[8] = system: Enterococcus faecalis; assay: Antibacterial activity against Staphylococcus faecalis after 17 hrs by serial two fold dilution method; type: functional; method in brief: as §2
[9] = system: Enterobacter cloacae; assay: Antibacterial activity against Enterobacter cloacae after 17 hrs by serial two fold dilution method; type: functional
[10] = system: Klebsiella aerogenes; assay: Antibacterial activity against Enterobacter aerogenes after 17 hrs by serial two fold dilution method; type: functional
[11] = system: Streptococcus pyogenes; assay: Antibacterial activity against Streptococcus pyogenes after 17 hrs by serial two fold dilution method; type: functional; method in brief: as §2
[12] = system: Proteus mirabilis; assay: Antibacterial activity against Proteus mirabilis after 17 hrs by serial two fold dilution method; type: functional; method in brief: as §2
[13] = system: Fusobacterium varium; assay: Antibacterial activity against Fusobacterium varium after 17 hrs by serial two fold dilution method; type: functional, organism-based
[14] = system: Escherichia coli; assay: Antibacterial activity against Escherichia coli infected in sc dosed CD1 mouse assessed as host survival administered 1 and 4 hrs after infection measured on day 4; type: functional; method in brief: as §1
[15] = system: Proteus mirabilis; assay: Antibacterial activity against Proteus mirabilis infected in sc dosed CD1 mouse assessed as host survival administered 1 and 4 hrs after infection measured on day 4; type: functional; method in brief: as §1
[16] = system: Providencia stuartii; assay: Antibacterial activity against Providencia stuartii after 17 hrs by serial two fold dilution method; type: functional; method in brief: as §2
[17] = system: Proteus vulgaris; assay: Antibacterial activity against Proteus vulgaris after 17 hrs by serial two fold dilution method; type: functional; method in brief: as §2
[18] = system: Streptococcus pneumoniae; assay: Antibacterial activity against Streptococcus pneumoniae after 17 hrs by serial two fold dilution method; type: functional; method in brief: as §2
[19] = system: Neisseria gonorrhoeae; assay: Antibacterial activity against Neisseria gonorrhoeae after 17 hrs by serial two fold dilution method; type: functional, organism-based
[20] = system: Klebsiella pneumoniae; assay: Antibacterial activity against Klebsiella pneumoniae after 17 hrs by serial two fold dilution method; type: functional; method in brief: as §2
[21] = system: Pseudomonas aeruginosa; assay: Antibacterial activity against Pseudomonas aeruginosa after 17 hrs by serial two fold dilution method; type: functional; method in brief: as §2
[22] = system: Bacteroides fragilis; assay: Antibacterial activity against Bacteroides fragilis after 17 hrs by serial two fold dilution method; type: functional, organism-based
[23] = system: Klebsiella pneumoniae; assay: Antibacterial activity against Klebsiella pneumoniae infected in sc dosed CD1 mouse assessed as host survival administered 1 and 4 hrs after infection measured on day 4; type: functional; method in brief: as §1
[24] = system: Streptococcus pyogenes; assay: Antibacterial activity against Streptococcus pyogenes infected in sc dosed CD1 mouse assessed as host survival administered 1 and 4 hrs after infection measured on day 4; type: functional; method in brief: as §1
[25] = system: Salmonella; assay: Antibacterial activity against Salmonella schottmuelleri infected in sc dosed CD1 mouse assessed as host survival administered 1 and 4 hrs after infection measured on day 4; type: functional; method in brief: as §1

Cn1nnnc1SCC1=C(C(=O)O)N2C(=O)[C@@H](NC(=O)Cn3cccc3)[C@H]2SC1
Activity [1]: inactive | ED50 [2]: 72 mg/kg | MIC [3]: 0.8 µg/mL (≈ 1.84 µM) | MIC [4]: 0.8 µg/mL (≈ 1.84 µM) | MIC [5]: 1.6 µg/mL (≈ 3.67 µM) | MIC [6]: 0.4 µg/mL (≈ 0.919 µM) | MIC [7]: 0.4 µg/mL (≈ 0.919 µM) | MIC [8]: > 100 µg/mL | MIC [9]: 6.2 µg/mL (≈ 14.2 µM) | MIC [10]: 25 µg/mL (≈ 57.4 µM) | MIC [11]: 0.1 µg/mL (≈ 0.23 µM) | MIC [12]: 6.2 µg/mL (≈ 14.2 µM) | Activity [13]: inactive | ED50 [14]: 2.5 mg/kg | ED50 [15]: 100 mg/kg | MIC [16]: 6.2 µg/mL (≈ 14.2 µM) | MIC [17]: > 100 µg/mL | MIC [18]: 0.1 µg/mL (≈ 0.23 µM) | Activity [19]: inactive | MIC [20]: 1.6 µg/mL (≈ 3.67 µM) | MIC [21]: > 100 µg/mL | Activity [22]: inactive | ED50 [23]: 67 mg/kg | ED50 [24]: 2.3 mg/kg | ED50 [25]: 2.5 mg/kg

Cn1nnnc1SCC1=C(C(=O)O)N2C(=O)[C@@H](NC(=O)Cn3cccc3C=O)[C@H]2SC1
MIC [3]: 12.5 µg/mL (≈ 27 µM) | MIC [4]: 1.6 µg/mL (≈ 3.45 µM) | MIC [5]: 3.1 µg/mL (≈ 6.69 µM) | MIC [6]: 6.2 µg/mL (≈ 13.4 µM) | MIC [7]: 0.8 µg/mL (≈ 1.73 µM) | MIC [8]: > 100 µg/mL | MIC [9]: > 100 µg/mL | MIC [10]: 100 µg/mL (≈ 216 µM) | MIC [11]: 0.2 µg/mL (≈ 0.431 µM) | MIC [12]: 50 µg/mL (≈ 108 µM) | MIC [16]: 50 µg/mL (≈ 108 µM) | MIC [17]: > 100 µg/mL | MIC [20]: 12.5 µg/mL (≈ 27 µM) | MIC [21]: > 100 µg/mL

Cc1nnc(SCC2=C(C(=O)O)N3C(=O)[C@@H](NC(=O)Cn4ccc5ccccc54)[C@H]3SC2)s1
MIC [3]: 50 µg/mL (≈ 99.7 µM) | MIC [4]: 0.2 µg/mL (≈ 0.399 µM) | MIC [5]: 0.4 µg/mL (≈ 0.797 µM) | MIC [6]: 25 µg/mL (≈ 49.8 µM) | MIC [7]: 0.1 µg/mL (≈ 0.199 µM) | MIC [8]: > 100 µg/mL | MIC [9]: 100 µg/mL (≈ 199 µM) | MIC [10]: 100 µg/mL (≈ 199 µM) | MIC [11]: 0.05 µg/mL (≈ 0.0997 µM) | MIC [12]: 50 µg/mL (≈ 99.7 µM) | MIC [16]: 25 µg/mL (≈ 49.8 µM) | MIC [17]: > 100 µg/mL | MIC [18]: ≤ 0.025 µg/mL | MIC [20]: 50 µg/mL (≈ 99.7 µM) | MIC [21]: > 100 µg/mL

CC(=O)OCC1=C(C(=O)O)N2C(=O)[C@@H](NC(=O)Cn3cccc3)[C@H]2SC1
MIC [3]: 6.2 µg/mL (≈ 16.3 µM) | MIC [4]: 1.6 µg/mL (≈ 4.22 µM) | MIC [5]: 3.1 µg/mL (≈ 8.17 µM) | MIC [6]: 3.1 µg/mL (≈ 8.17 µM) | MIC [7]: 0.8 µg/mL (≈ 2.11 µM) | MIC [8]: > 100 µg/mL | MIC [9]: > 100 µg/mL | MIC [10]: > 100 µg/mL | MIC [11]: 0.4 µg/mL (≈ 1.05 µM) | MIC [12]: 12.5 µg/mL (≈ 32.9 µM) | MIC [16]: 50 µg/mL (≈ 132 µM) | MIC [17]: > 100 µg/mL | MIC [18]: 0.4 µg/mL (≈ 1.05 µM) | MIC [20]: 6.2 µg/mL (≈ 16.3 µM) | MIC [21]: > 100 µg/mL

Cn1nnnc1SCC1=C(C(=O)O)N2C(=O)[C@@H](NC(=O)Cn3ccc4ccccc43)[C@H]2SC1
MIC [3]: 12.5 µg/mL (≈ 25.7 µM) | MIC [4]: 0.2 µg/mL (≈ 0.412 µM) | MIC [5]: 0.4 µg/mL (≈ 0.824 µM) | MIC [6]: 6.2 µg/mL (≈ 12.8 µM) | MIC [7]: 0.1 µg/mL (≈ 0.206 µM) | MIC [8]: > 100 µg/mL | MIC [9]: 50 µg/mL (≈ 103 µM) | MIC [10]: 50 µg/mL (≈ 103 µM) | MIC [11]: 0.05 µg/mL (≈ 0.103 µM) | MIC [12]: 50 µg/mL (≈ 103 µM) | MIC [16]: 25 µg/mL (≈ 51.5 µM) | MIC [17]: > 100 µg/mL | MIC [20]: 12.5 µg/mL (≈ 25.7 µM) | MIC [21]: > 100 µg/mL

CC(=O)OCC1=C(C(=O)O)N2C(=O)[C@@H](NC(=O)Cn3cccc3C=O)[C@H]2SC1
MIC [3]: 100 µg/mL (≈ 245 µM) | MIC [4]: 1.6 µg/mL (≈ 3.93 µM) | MIC [5]: 3.1 µg/mL (≈ 7.61 µM) | MIC [6]: 50 µg/mL (≈ 123 µM) | MIC [7]: 0.8 µg/mL (≈ 1.96 µM) | MIC [8]: > 100 µg/mL | MIC [9]: > 100 µg/mL | MIC [10]: > 100 µg/mL | MIC [11]: 0.4 µg/mL (≈ 0.982 µM) | MIC [12]: 100 µg/mL (≈ 245 µM) | MIC [16]: > 100 µg/mL | MIC [17]: > 100 µg/mL | MIC [20]: 50 µg/mL (≈ 123 µM) | MIC [21]: > 100 µg/mL
